Consider 37 compounds from ChEMBL document CHEMBL4004835, “Discovery of Novel Disruptor of Silencing Telomeric 1-Like (DOT1L) Inhibitors using a Target-Specific Scoring Function for the (S)-Adenosyl-l-methionine (SAM)-Dependent Methyltransferase Family” (J Med Chem, 2017).

SMILES strings stand for the structures. Active and inactive are the calls of the source. The calls are words filed in the database; no cut-off is given here. Some results are limits rather than exact numbers.

The target of test [1] is T1, Histone-lysine N-methyltransferase, H3 lysine-79 specific (Homo sapiens, UniProt Q8TEK3). Description: Inhibition of N-terminal 6His-tagged human DOT1L (1 to 416 residues) expressed in Escherichia coli BL21(DE3) at 50 uM preincubated for 15 mins followed by [3H]-SAM addition measured after 120 mins by radioactive methylation assay. An outline of the steps: (§1)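 DOT1L and compound preincubated 15 min at room temperature; oligonucleosome and 3H-SAM added; reaction 120 min at room temperature, stopped with cold SAM; transferred to 0.5% PEI-pretreated filter plate, washed 3× with water, read by liquid scintillation counting.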
Target sequence in this assay (Q8TEK3 whole entry, looked up, the tested form may be a part): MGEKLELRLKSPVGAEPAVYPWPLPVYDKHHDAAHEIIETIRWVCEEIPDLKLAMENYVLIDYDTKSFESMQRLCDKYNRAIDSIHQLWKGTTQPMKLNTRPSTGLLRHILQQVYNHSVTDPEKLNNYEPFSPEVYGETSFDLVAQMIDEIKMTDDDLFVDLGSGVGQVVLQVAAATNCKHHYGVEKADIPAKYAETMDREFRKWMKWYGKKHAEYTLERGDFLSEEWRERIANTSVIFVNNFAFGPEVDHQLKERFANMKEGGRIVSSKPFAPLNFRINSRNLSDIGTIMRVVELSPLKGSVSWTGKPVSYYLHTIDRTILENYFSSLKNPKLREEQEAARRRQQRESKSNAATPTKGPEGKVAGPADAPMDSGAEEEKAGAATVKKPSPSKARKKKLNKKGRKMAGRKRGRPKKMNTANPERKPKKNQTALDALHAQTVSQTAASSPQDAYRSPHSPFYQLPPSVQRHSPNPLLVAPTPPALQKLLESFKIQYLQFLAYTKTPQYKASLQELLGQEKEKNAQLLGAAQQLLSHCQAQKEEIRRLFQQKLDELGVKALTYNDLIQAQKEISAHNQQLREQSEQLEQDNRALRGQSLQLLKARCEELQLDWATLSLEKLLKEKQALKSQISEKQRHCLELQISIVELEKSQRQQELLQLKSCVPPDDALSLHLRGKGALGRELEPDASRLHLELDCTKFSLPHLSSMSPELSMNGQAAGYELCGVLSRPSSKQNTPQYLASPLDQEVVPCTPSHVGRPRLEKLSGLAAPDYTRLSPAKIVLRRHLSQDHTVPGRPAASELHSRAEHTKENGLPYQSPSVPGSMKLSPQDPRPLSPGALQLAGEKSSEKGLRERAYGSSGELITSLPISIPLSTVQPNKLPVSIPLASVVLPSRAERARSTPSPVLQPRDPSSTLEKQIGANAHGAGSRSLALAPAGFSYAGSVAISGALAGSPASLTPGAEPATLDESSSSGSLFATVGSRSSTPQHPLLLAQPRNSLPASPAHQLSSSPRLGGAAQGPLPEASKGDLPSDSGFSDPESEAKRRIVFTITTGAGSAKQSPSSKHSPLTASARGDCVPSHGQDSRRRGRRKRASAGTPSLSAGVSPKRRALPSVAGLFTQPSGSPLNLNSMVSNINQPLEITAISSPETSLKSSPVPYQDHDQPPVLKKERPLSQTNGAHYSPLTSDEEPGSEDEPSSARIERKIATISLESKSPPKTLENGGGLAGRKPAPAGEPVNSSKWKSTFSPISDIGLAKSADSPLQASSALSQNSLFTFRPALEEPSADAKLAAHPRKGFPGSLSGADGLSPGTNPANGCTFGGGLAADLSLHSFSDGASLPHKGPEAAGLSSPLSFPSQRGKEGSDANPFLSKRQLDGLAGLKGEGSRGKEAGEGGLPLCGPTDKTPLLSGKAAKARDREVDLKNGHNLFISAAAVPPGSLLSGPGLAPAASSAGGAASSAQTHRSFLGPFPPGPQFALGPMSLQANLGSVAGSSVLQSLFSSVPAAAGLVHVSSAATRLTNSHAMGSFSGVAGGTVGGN

Test [2] deals with T1, Histone-lysine N-methyltransferase, H3 lysine-79 specific. Put plainly: Inhibition of N-terminal 6His-tagged human DOT1L (1 to 416 residues) expressed in Escherichia coli BL21(DE3) at 50 uM using histone H3 as substrate preincubated for 15 mins followed by SAM addition measured after 60 mins by AlphaLISA assay. An outline of the steps:
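DOT1L (80 nM final) preincubated with compound 15 min at 25 °C; SAM 1 mM and oligonucleosomes 0.25 ng/μL added in 50 mM Tris-HCl pH 8.0, 150 mM NaCl, 3 mM MgCl2, 0.1% BSA, 60 min at 25 °C; stopped with high-salt buffer; H3K79me2 detected with anti-H3 acceptor beads, biotinylated antibody, then streptavidin donor beads.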
Target sequence in this assay (Q8TEK3 whole entry, looked up, the tested form may be a part): as above

The target is the same in test [3]. Description: Inhibition of N-terminal 6His-tagged human DOT1L (1 to 416 residues) expressed in Escherichia coli BL21(DE3) at 50 and 100 uM preincubated for 15 mins followed by [3H]-SAM addition measured after 120 mins by radioactive methylation assay. An outline of the steps:
as §1
Target sequence in this assay (Q8TEK3 whole entry, looked up, the tested form may be a part): as above

Test [4] has the same target. Put plainly: Inhibition of N-terminal 6His-tagged human DOT1L (1 to 416 residues) expressed in Escherichia coli BL21(DE3) at preincubated for 15 mins followed by [3H]-SAM addition measured after 120 mins by radioactive methylation assay. The method, boiled down: as §1
Target sequence in this assay (Q8TEK3 whole entry, the tested form may be a part): as the sequence (Q8TEK3 whole entry, looked up, the tested form may be a part) above

Regarding `CCOc1ccc(-c2nn3c(Cn4nnc5ccccc54)nnc3s2)cc1`, in test [1], the inhibition was 50%.

As to `CCCc1nnc2sc(-c3cccc(F)c3)nn12`, the inhibition in test [1] came to 35%.

With `Cc1ccccc1Cc1nnc2sc(-c3cccc(F)c3)nn12`, the inhibition in test [1] was 27%.

Turning to `Cc1nc2ccccc2n1Cc1nnc2sc(-c3ccc(F)c(Br)c3)nn12`, the inhibition in test [1] was 49%.

Turning to `c1ccc(-c2nn3c(Cn4cnc5ccccc54)nnc3s2)cc1`, the inhibition in test [1] was 55%.

With `COc1ccc(-c2nn3c(Cn4nnc5ccccc54)nnc3s2)cc1`, in test [1], the inhibition is 54%.

`Brc1ccc(-c2nn3c(Cn4nnc5ccccc54)nnc3s2)cc1`: in test [1], the inhibition stood at 50%.

In the case of `CC(C)N(CCCNC(=O)Nc1ccc(C(C)(C)C)cc1)C[C@H]1O[C@@H](n2ccc3c(N)ncnc32)[C@H](O)[C@@H]1O`, the inhibition in test [2] was greater than 40%.

On to `Cc1ccc(Cn2c(SCC(=O)N/N=C/c3ccc(O)cc3)nc3ccccc32)cc1`, for which the inhibition entry in test [3] was “Active”. Also, the inhibition in test [2] is greater than 40%.

For `Brc1cccc(-c2nn3c(Cn4cnc5ccccc54)nnc3s2)c1`, the IC50 in test [4] was determined as 4.09 µM. For the same compound, the inhibition in test [1] amounted to 62%.

`Fc1cccc(-c2nn3c(Cc4ccccc4F)nnc3s2)c1`: the inhibition in test [1] came out at 25%.

With `c1ccc(-c2nn3c(Cn4nnc5ccccc54)nnc3s2)nc1`, the inhibition in test [1] stood at 53%.

As for `c1ccc2c(c1)nnn2Cc1nnc2sc(C34CC5CC(CC(C5)C3)C4)nn12`, the inhibition in test [1] was 38%.

Turning to `Fc1cccc(-c2nn3c(Cc4ccccc4)nnc3s2)c1`, the inhibition in test [1] is 33%.

As for `c1ccc2c(c1)nnn2Cc1nnc2sc(-c3ccc4c(c3)OCCO4)nn12`, the 50% inhibitory concentration (IC50) in test [4] is 8.4 µM. In addition, the inhibition in test [1] was 66%.

As to `c1coc(-c2nn3c(Cn4nnc5ccccc54)nnc3s2)c1`, the inhibition in test [1] is 48%.

For the compound `Cc1ccc(OCc2nn3c(Cn4nnc5ccccc54)nnc3s2)cc1`, the inhibition in test [1] stood at 52%.

As for `Fc1ccc(-c2nn3c(Cn4nnc5ccccc54)nnc3s2)cc1`, in test [4], the IC50 worked out at 4.64 µM. For the same compound, the inhibition in test [1] came out at 69%.

On to `CCc1nnc2sc(-c3cccc(F)c3)nn12`, for which the inhibition in test [1] was found to be 13%.

Turning to `Cc1cccc(OCc2nn3c(Cn4nnc5ccccc54)nnc3s2)c1`, the inhibition in test [1] was 50%.

`Cc1ccccc1-c1nn2c(Cn3nnc4ccccc43)nnc2s1`: in test [1], the inhibition worked out at 55%.

On to `Fc1cccc(-c2nn3c(CN4CCCCC4)nnc3s2)c1`, for which, in test [1], the inhibition stood at 6%.

With `CCOc1cc(CNCc2ccc(C(=O)O)cc2)ccc1OCc1cccs1`, the inhibition entry in test [3] is “Active”. This compound also registered an inhibition in test [2] greater than 40%.

Turning to `O=C1C/C(=N\Nc2nc(-c3cccc(O)c3)cs2)c2ccccc21`, in test [3], the inhibition entry is “Active”. For the same compound, the inhibition in test [2] was greater than 40%.

As to `Cc1ccc(-c2nn3c(Cn4cnc5ccccc54)nnc3s2)cc1C`, in test [4], the IC50 came to 17.4 µM. Besides, in test [1], the inhibition is 72%.

In the case of `Fc1cccc(-c2nn3c(-c4cccc(F)c4)nnc3s2)c1`, the inhibition in test [1] was determined as 11%.

Turning to `c1ccc2c(c1)nnn2Cc1nnc2sc(-c3ccc4c(c3)OCO4)nn12`, the IC50 in test [4] was 3.96 µM. The inhibition in test [1] was determined as 65%.

On to `c1ccc(Cc2nn3c(Cn4nnc5ccccc54)nnc3s2)cc1`, for which the IC50 in test [4] stood at 19.4 µM. Besides, the inhibition in test [1] stood at 63%.

With `Fc1cccc(-c2nn3c(CCc4ccccc4)nnc3s2)c1`, the inhibition in test [1] was 18%.

As for `Fc1cccc(-c2nn3c(Cn4cnc5ccccc54)nnc3s2)c1`, in test [1], the inhibition came out at 57%.

In the case of `CC(C)(C)c1ccc(-c2nn3c(Cn4nnc5ccccc54)nnc3s2)cc1`, the IC50 in test [4] amounted to 4.48 µM. In addition, the inhibition in test [1] was found to be 67%.

Regarding `COc1ccc(-c2nn3c(Cn4nnc5ccccc54)nnc3s2)cc1OC`, in test [1], the inhibition came out at 56%.

For the compound `COc1cccc(-c2nn3c(Cn4nnc5ccccc54)nnc3s2)c1`, the IC50 in test [4] was 6.47 µM. In test [1], the inhibition turned out to be 70%.

Turning to `c1ccc(OCc2nn3c(Cn4nnc5ccccc54)nnc3s2)cc1`, the inhibition in test [1] amounted to 43%.

As to `Fc1cccc(-c2nn3c(-c4ccccc4)nnc3s2)c1`, in test [1], the inhibition stood at 15%.

Turning to `COc1ccccc1-c1nn2c(Cn3nnc4ccccc43)nnc2s1`, the inhibition in test [1] was found to be 55%.

With `Fc1cccc(-c2nn3c(CSc4ccccc4)nnc3s2)c1`, the inhibition in test [1] was determined as 21%.

Broadly, the inhibition is the relative decrease from the control value, in per cent. Usually IC50 stands for the concentration that gives 50% inhibition.
